# Screens from PubChem.
# hERG rescue – hERG (human) protection from proarrhythmic block. CHO-hERG, FluxOR thallium flux, dofetilide IC70 present. activation (rescue from dofetilide block), less the hit threshold, % at 10 µM. Q12809. hit rate 0.51% among 310,000;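 active = activation above the mean of controls blocked by dofetilide plus 5 SD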;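 also: thallium influx through hERG after potassium depolarization seen as dye fluorescence rise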
# KCNK9 inh – human KCNK9 channel inhibition. B-score at 10 µM. hit rate 1.2% among 310,000. HEK293 KCNK9, FluxOR thallium flux fluorescence; hits give low values. AID 488922. Q9NPC2;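 active = ratio B-score over 3 SD below the library mean, with starting fluorescence within 5 SD of its mean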;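 also: negative B-score means less thallium flux so channel inhibition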
# Target sequence (Q9NPC2 whole entry, looked up): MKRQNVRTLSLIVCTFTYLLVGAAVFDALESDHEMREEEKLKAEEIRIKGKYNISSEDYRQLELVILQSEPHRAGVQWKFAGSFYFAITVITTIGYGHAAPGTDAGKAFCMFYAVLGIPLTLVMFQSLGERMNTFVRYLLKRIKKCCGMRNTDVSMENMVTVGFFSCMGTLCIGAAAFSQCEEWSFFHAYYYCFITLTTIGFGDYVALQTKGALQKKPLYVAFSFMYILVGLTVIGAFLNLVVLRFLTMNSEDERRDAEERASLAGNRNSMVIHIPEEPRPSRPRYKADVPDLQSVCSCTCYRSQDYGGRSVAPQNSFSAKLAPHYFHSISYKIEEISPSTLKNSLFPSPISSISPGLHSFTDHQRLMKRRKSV
# KCNQ1 pot – potentiators or activators of human KCNQ1 potassium channel; P51787; CHO-K1 KCNQ1, thallium flux FluxOR fluorescence; hits give high values; B-score at 10 µM; hit rate 0.35% among 310,000; AID 2648;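 active = fluorescence ratio B-score, a plate-corrected score, at least three library SD, with initial intensity B-score within 5 SD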
#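 assay system = KCNQ1-transfected CHO-K1 cells | medium = assay buffer with matched DMSO | probe or stimulus = depolarizing K+/Tl+ stimulus, K2SO4 and Tl2SO4 each 12.5 mM in 5x stock | dosing = single dose | incubation = dye 90 min, compound 20 min, room temperature | detection = kinetic FluxOR fluorescence, 10 s baseline plus 110 s post-stimulus | evaluation = ratio B score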
# KCNQ1 inh – blocks the human KCNQ1 potassium channel; P51787; CHO-K1 KCNQ1, FluxOR thallium flux fluorescence; hits give high values; B-score at 10 µM; hit rate 1.3% among 310,000; AID 2642;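 active = compounds whose thallium flux B-score, printed positive for inhibition, exceeds three library SD while starting fluorescence stays within three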;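 also: channel opened by potassium depolarization with thallium stimulus after 20 min compound exposure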
# Kir21 inh – Kir2.1 (mouse) channel inhibition. hit rate 0.85% among 310,000. P35561. AID 1672. HEK293-Kir2.1, FluxOR thallium flux fluorescence; hits give low values. B-score at 10 µM;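 active = fluorescence ratio B-score at or below minus 3 SD of library scores, with starting-brightness B-score within 2 SD, cut at about -4.2 in these data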;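 also: channel flux triggered by added potassium and thallium sulfate stimulus; B-score of peak minus minimum fluorescence over baseline after thallium stimulus; more negative B-score means stronger Kir2.1 block with less thallium influx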
# KCNK3 inh – human KCNK3 channel inhibition, primary screen; CHO-KCNK3 thallium flux, FluxOR fluorescence; hits give low values; B-score at 10 µM; hit rate 0.84% among 340,000; AID 602410;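 active = B-score under library mean minus 4 SD, starting fluorescence ratio at most library mean plus 5 SD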;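 also: more negative B-score means stronger inhibition of thallium flux through KCNK3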
# KCNK9 block conf – confirmation of human KCNK9 potassium channel inhibitors | shares compounds with KCNK9 inh | HEK293 KCNK9 cells, FluxOR thallium flux fluorescence | inhibition, % at 10 µM | hit rate 43% among 4,900 | AID 492992;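 active = thallium signal inhibited by more than 5 SD of the compound-free buffer control wells, on both duplicate plates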;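 also: 0% = assay buffer control wells without compound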
# Kir2-1 spec – tests whether KCNK9 modulators also affect mouse Kir2.1 | shares compounds with KCNK9 inh | Kir2.1 cells, FluxOR thallium flux fluorescence | inhibition, % at 10 µM | hit rate 4% among 4,900;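 active = thallium signal drop more than 5 SD beyond the mean of the no-compound control wells, seen in both duplicate plates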;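 also: signal is fluorescence rise after thallium addition divided by baseline fluorescence; plate controls were assay buffer only for no effect and full block by chlorpromazine control for full effect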
# HEK293 Tl ctr – second counter-screen for KCNK9 modulators: effect in non-induced cells; shares compounds with KCNK9 inh; non-induced KCNK9-HEK293, FluxOR thallium flux; inhibition, % at 10 µM; hit rate 40% among 4,900; AID 492997;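 active = thallium signal drop beyond 5 SD of the untreated control mean, on both duplicate plates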;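 also: plate controls were buffer only IC0 wells for no effect and SID17386958 at its maximal inhibitory level for full effect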
# * = called active by the depositor; i = inactive; / = not tested or not shown. Rows were chosen to be rich in hits. Some 3.7% of all compounds tested hit in one or more screens of this group.
SMILES,hERG rescue,KCNK9 inh,KCNQ1 pot,KCNQ1 inh,Kir21 inh,KCNK3 inh,KCNK9 block conf,Kir2-1 spec,HEK293 Tl ctr
COc1ccccc1C(=O)/C=C/c1ccc(N2CCCCC2)c([N+](=O)[O-])c1,-4,-10*,i,i,0.03,i,50%*,i,31%*
Cc1ncc(N=Nc2ccc(F)cc2)c(-c2ccc(Cl)cc2)n1,-11,i,i,i,0.93,i,/,/,/
CCC(C(=O)Nc1ccc(C(=O)O)cc1NC(=O)C(CC)c1ccccc1)c1ccccc1 (stereo not drawn),-2,i,i,i,-0.17,i,/,/,/
COc1cccc(/C=C(/C(=O)OCC(=O)NCC2CCCO2)c2ccccc2)c1 (stereo not drawn),-13,i,i,i,-0.72,i,/,/,/
CC(NC(=O)C1CCC1)c1ccc(Br)cc1 (stereo not drawn),-1,i,i,i,-0.27,i,/,/,/
CC1(C)c2ssc(=S)c2-c2ccccc2N1C(=O)CSC1=NCCS1,-8,i,i,i,0,i,/,/,/
Cc1cc(CN2CCC(n3nccc3NC(=O)c3ccccc3Cl)CC2)cc(C)c1O,-8,i,i,i,1.2,i,/,/,/
Cc1nc2cc(-c3cccc(F)c3)nn2c(C)c1CCC(=O)NC(C)CCc1ccco1 (stereo not drawn),-4,i,i,i,2.3,i,/,/,/
CC1(C2CCC3(C)OC3C2)CO1 (stereo not drawn),/,/,/,/,/,i,/,/,/
COc1ccc(-c2noc(C3CCCN(C(=O)c4cccc(C)c4)C3)n2)cc1 (stereo not drawn),-4,i,i,i,-1,i,i,i,i
Cc1nc(N2CCCCC2C)c2c(C)c(C(=O)Nc3ccccc3C(F)(F)F)sc2n1 (stereo not drawn),-13,-14*,i,9*,-0.97,i,55%*,i,42%*
CCOC(=O)C1=C(C)NC(C)=C(C(=O)OCC)C1c1ccc(C)o1,-3,i,i,i,-0.67,i,/,/,/
CCOc1ccccc1/C=N/NC(=O)c1nnn(-c2nonc2N)c1CN1CCCC1,-6,i,i,i,-0.74,i,/,/,/
CC1CCC(C(C)C)C(OC(=O)Cn2nnc3c(cnn3-c3ccccc3)c2=O)C1 (stereo not drawn),-20,i,i,i,-1.3,i,/,/,/
Cc1ccc(SCCNC(=O)c2ccc(C)c([N+](=O)[O-])c2)cc1,-15,i,i,i,0.06,i,/,/,/
COc1ccc(OC)c(CN2CCN(Cc3cccc4ccccc34)CC2)c1,-20,i,i,i,-0.38,i,i,i,i
CNc1ccccc1C(C)(C)c1cc(-c2cccc([N+](=O)[O-])c2)no1,1,i,i,i,0.11,i,/,/,/
CCCCCCCC(=O)Oc1ccc(C(=O)Nc2cc(C)on2)cc1,-3,i,i,i,0.86,i,/,/,/
CC(=O)N(C)c1ccc(C(O)(C(F)(F)F)C(F)(F)F)cc1,-12,i,i,i,0.69,i,/,/,/
C=CCSc1nnc(CCCCCN2C(=O)c3cccc4cccc(c34)C2=O)o1,-10,i,i,i,0.81,i,i,35%*,i
CCOc1ccccc1N1CCN(Cc2ccc(Br)s2)CC1,-8,i,i,i,-0.23,i,i,i,i
Cc1cc(C)nc(Nc2ccccc2Br)n1,-2,i,i,i,-0.28,i,/,/,/
CCOC(=O)c1sc(NC(=O)CSc2nc3cccnc3n2C)nc1C,-3,i,i,i,1.5,i,/,/,/
